The values below come from ChEMBL document CHEMBL2157986, “The multiobjective based design, synthesis and evaluation of the arylsulfonamide/amide derivatives of aryloxyethyl- and arylthioethyl- piperidines and pyrrolidines as a novel class of potent 5-HT₇ receptor antagonists” (Eur J Med Chem, 2012).

The target in experiment [1] is 5-hydroxytryptamine receptor 7 (Homo sapiens, UniProt P34969). As to the kind of experiment: Displacement of [3H]-5-CT from human 5-HT7b receptor expressed in HEK293 cells after 1 hr. Format: cell-based. (In general: In a radioligand displacement assay an active substance lowers the binding of a labelled ligand.)
5-hydroxytryptamine receptor 7, sequence (P34969 whole entry): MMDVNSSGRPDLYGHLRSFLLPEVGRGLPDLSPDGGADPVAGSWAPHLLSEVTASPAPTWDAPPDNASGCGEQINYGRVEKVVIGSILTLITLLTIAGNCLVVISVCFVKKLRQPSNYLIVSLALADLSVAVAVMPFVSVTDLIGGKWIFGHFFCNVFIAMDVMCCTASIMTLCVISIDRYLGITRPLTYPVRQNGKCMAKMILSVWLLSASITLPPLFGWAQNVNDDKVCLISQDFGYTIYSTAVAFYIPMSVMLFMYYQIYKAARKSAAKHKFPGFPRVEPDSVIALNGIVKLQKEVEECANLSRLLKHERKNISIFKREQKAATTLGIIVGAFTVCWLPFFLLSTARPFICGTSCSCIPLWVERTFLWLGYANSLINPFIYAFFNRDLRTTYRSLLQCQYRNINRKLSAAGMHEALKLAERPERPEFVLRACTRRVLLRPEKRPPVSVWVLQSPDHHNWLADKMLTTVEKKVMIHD
In experiment [2] the target is D(2) dopamine receptor (Homo sapiens, UniProt P14416). The experiment in a line: Binding affinity to human dopamine D2L receptor expressed in HEK293 cells after 1 hr. Format: cell-based.
D(2) dopamine receptor, sequence (P14416 whole entry): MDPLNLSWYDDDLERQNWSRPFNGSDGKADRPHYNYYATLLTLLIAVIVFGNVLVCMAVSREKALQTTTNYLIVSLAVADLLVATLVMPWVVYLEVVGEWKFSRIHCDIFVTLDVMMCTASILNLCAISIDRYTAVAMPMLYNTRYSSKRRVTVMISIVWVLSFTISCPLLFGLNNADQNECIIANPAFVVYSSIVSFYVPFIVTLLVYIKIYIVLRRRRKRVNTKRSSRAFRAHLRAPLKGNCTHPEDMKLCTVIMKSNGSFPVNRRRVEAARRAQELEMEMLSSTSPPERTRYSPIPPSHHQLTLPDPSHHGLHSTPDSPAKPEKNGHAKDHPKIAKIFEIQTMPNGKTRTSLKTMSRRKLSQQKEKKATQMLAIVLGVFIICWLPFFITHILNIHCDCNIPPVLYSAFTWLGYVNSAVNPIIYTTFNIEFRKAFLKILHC
The target of experiment [3] is 5-hydroxytryptamine receptor 6 (Homo sapiens, UniProt P50406). As to the kind of experiment: Displacement of [3H]-LSD from human 5-HT6 receptor expressed in HEK293 cells after 1 hr. Format: cell-based.
5-hydroxytryptamine receptor 6, sequence (P50406 whole entry): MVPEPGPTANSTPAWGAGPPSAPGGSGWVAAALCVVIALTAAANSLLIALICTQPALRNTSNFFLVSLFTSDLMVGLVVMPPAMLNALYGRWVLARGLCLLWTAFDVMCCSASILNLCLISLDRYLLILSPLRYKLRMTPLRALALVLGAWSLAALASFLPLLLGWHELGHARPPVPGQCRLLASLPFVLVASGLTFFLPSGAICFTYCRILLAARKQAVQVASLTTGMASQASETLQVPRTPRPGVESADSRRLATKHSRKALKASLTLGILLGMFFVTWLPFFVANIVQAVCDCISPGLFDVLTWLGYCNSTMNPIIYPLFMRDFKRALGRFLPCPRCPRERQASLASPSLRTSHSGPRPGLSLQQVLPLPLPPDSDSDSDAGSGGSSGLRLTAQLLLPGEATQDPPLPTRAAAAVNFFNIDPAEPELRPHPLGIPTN
Experiment [4] has as its target T1, 5-hydroxytryptamine receptor 1A (Homo sapiens, UniProt P08908).
T1 sequence (P08908 whole entry): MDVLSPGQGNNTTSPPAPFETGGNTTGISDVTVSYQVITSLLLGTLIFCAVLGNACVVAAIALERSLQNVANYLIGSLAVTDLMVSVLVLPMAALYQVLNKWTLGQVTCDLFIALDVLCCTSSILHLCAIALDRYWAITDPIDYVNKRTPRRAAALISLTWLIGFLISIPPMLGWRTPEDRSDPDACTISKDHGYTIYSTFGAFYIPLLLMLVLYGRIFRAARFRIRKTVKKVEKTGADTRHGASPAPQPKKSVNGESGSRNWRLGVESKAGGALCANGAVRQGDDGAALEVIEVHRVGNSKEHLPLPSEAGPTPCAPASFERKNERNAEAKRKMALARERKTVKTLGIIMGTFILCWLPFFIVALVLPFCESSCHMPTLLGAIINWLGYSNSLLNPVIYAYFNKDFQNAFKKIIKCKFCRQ
The experiment in a line: Displacement of [3H]-8-OH-DPAT from human 5-HT1A receptor expressed in HEK293 cells after 1 hr. Format: cell-based. Summed up: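 Membranes from stably transfected HEK293 cells (human 5-HT1A), homogenized in 50 mM Tris–HCl, 0.1 mM EDTA, 4 mM MgCl2, 10 µM pargyline, 0.1% ascorbate; incubated 1 h at room temperature, then rapid filtration and radioactivity counting. Nonspecific binding with 10 µM 5-HT.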

For experiment [5], the species on record is Homo sapiens. As to the kind of experiment: Selectivity ratio of Ki for human 5-HT1A receptor to Ki for human 5-HT7b receptor.

Molecules are shown by their SMILES.

`CSc1ccccc1OCCN1CCC(NS(=O)(=O)c2ccc(F)cc2)C1` (stereo not given): the inhibition constant (Ki) (usually the equilibrium dissociation constant of an inhibitor or competing ligand from its target) in experiment [1] was 11 nM; in experiment [2] it was 41 nM; in experiment [3], 357 nM; in experiment [4] it was 10 nM. For the same compound, the Ratio Ki in experiment [5] stood at 1.
Consider `CC(C)c1ccccc1OCCN1CCC(NS(=O)(=O)c2cccs2)C1` (stereo not given), for which the inhibitory constant (Ki) amounted to 29 nM in experiment [1], 16 nM in experiment [2], 258 nM in experiment [3] and 21 nM in experiment [4]. For the same compound, the Ratio Ki in experiment [5] was below 1.
The like results for `CC(C)c1ccccc1OCCN1CCC(NS(=O)(=O)c2cccc3cccnc23)C1` (stereo not given) were, in that order, 10 nM, 10 nM, 504 nM, 23 nM and 2.
For the compound `O=S(=O)(N[C@@H]1CCN(CCOc2ccccc2-c2ccccc2)C1)c1ccc(F)cc1`, the Ki was 2 nM in experiment [1], 16 nM in experiment [2], 102 nM in experiment [3] and 22 nM in experiment [4]. The Ratio Ki in experiment [5] came to 11.
The like results for `O=S(=O)(NC1CCN(CCOc2ccccc2)C1)c1ccc(F)cc1` (stereo not given) were, in that order, 9 nM, 11 nM, 248 nM, 9 nM and 1.
For `CSc1ccccc1OCCN1CCC(NS(=O)(=O)c2cccc(Cl)c2)C1` (stereo not given), the Ki in experiment [1] is 15 nM; in experiment [2] it was 36 nM; in experiment [3], 185 nM; in experiment [4] it was 5 nM. For the same compound, the Ratio Ki in experiment [5] is below 1.
Take `O=S(=O)(N[C@H]1CCN(CCOc2ccccc2-c2ccccc2)C1)c1ccc(F)cc1`: the Ki in experiment [1] was determined as 10 nM; in experiment [2], 10 nM; in experiment [3], 271 nM; in experiment [4] it was 32 nM. The Ratio Ki in experiment [5] worked out at 3.
For `O=S(=O)(NC1CCN(CCOc2cccc3c2CCCC3)C1)c1cccs1` (stereo not given), the inhibition constant (Ki) was 27 nM in experiment [1], 72 nM in experiment [2], 102 nM in experiment [3] and 13 nM in experiment [4]. Besides, the Ratio Ki in experiment [5] was below 1.
In the case of `O=C(NC1CCN(CCOc2ccccc2-c2ccccc2)C1)c1cccc(F)c1F` (stereo not given), the Ki was 21 nM in experiment [1], 15 nM in experiment [2], 1800 nM in experiment [3] and 48 nM in experiment [4]. For the same compound, in experiment [5], the Ratio Ki stood at 2.
As for `CC(C)c1ccccc1OCCN1CCC(CNS(=O)(=O)c2cccc(Cl)c2)CC1`, the Ki in experiment [1] turned out to be 46 nM; in experiment [2], 66 nM; in experiment [3], 177 nM; in experiment [4], 104 nM. Moreover, the Ratio Ki in experiment [5] is 2.
For `O=S(=O)(NCC1CCN(CCOc2cccc(F)c2)CC1)c1cccc(Cl)c1` the same measures were 2190 nM, 560 nM, 831 nM, 283 nM and below 1.
The like results for `O=S(=O)(NC1CCN(CCOc2cccc(F)c2)C1)c1ccc(F)c(F)c1` (stereo not given) were, in that order, 293 nM, 523 nM, 951 nM, 230 nM and below 1.
Consider `O=S(=O)(NCC1CCN(CCOc2cccc(F)c2)CC1)c1cccs1`, for which the inhibition constant Ki in experiment [1] came out at 2220 nM; in experiment [2], 1060 nM; in experiment [3] it was 2760 nM; in experiment [4], 841 nM. Besides, the Ratio Ki in experiment [5] is below 1.
With `O=S(=O)(NC1CCN(CCOc2cccc3c2CCCC3)C1)c1cc(F)ccc1F` (stereo not given), the inhibition constant Ki in experiment [1] is 16 nM; in experiment [2], 60 nM; in experiment [3], 156 nM; in experiment [4] it was 10 nM. Moreover, in experiment [5], the Ratio Ki is below 1.
In the case of `O=S(=O)(NC1CCN(CCOc2ccccc2)CC1)c1cccs1`, the inhibition constant Ki in experiment [1] was 155 nM; in experiment [2], 84 nM; in experiment [3], 862 nM; in experiment [4], 237 nM. Also, the Ratio Ki in experiment [5] turned out to be 2.
Turning to `O=S(=O)(NC1CCN(CCOc2ccccc2-c2ccccc2)CC1)c1ccc(F)c(F)c1`, the inhibition constant Ki amounted to 7 nM in experiment [1], 63 nM in experiment [2], 199 nM in experiment [3] and 313 nM in experiment [4]. Further, the Ratio Ki in experiment [5] stood at 45.
As for `O=S(=O)(NC1CCN(CCOc2ccccc2-c2ccccc2)C1)c1ccc(F)c(F)c1` (stereo not given), the Ki in experiment [1] is 7 nM; in experiment [2], 24 nM; in experiment [3], 327 nM; in experiment [4], 92 nM. Besides, in experiment [5], the Ratio Ki worked out at 13.
In the case of `O=S(=O)(NCC1CCN(CCOc2cccc(F)c2)CC1)c1ccc(F)cc1`, the inhibition constant (Ki) in experiment [1] is 1360 nM; in experiment [2], 839 nM; in experiment [3] it was 2120 nM; in experiment [4] it was 903 nM. In addition, in experiment [5], the Ratio Ki is below 1.
As to `CSc1ccccc1OCCN1CCC(CNS(=O)(=O)c2cccc(Cl)c2)CC1`, the Ki in experiment [1] stood at 78 nM; in experiment [2], 50 nM; in experiment [3], 147 nM; in experiment [4], 18 nM. Also, the Ratio Ki in experiment [5] is below 1.
Consider `CC(C)c1ccccc1OCCN1CCC(NC(=O)c2ccc3ccccc3n2)C1` (stereo not given), for which the Ki worked out at 178 nM in experiment [1], 79 nM in experiment [2], 1760 nM in experiment [3] and 30 nM in experiment [4]. Moreover, the Ratio Ki in experiment [5] is below 1.
For the compound `O=S(=O)(NC1CCN(CCOc2cccc3c2CCCC3)C1)c1ccc(F)cc1` (stereo not given), the inhibition constant (Ki) in experiment [1] amounted to 16 nM; in experiment [2], 72 nM; in experiment [3], 96 nM; in experiment [4] it was 22 nM. For the same compound, the Ratio Ki in experiment [5] was found to be 1.
With `O=S(=O)(NCC1CCN(CCOc2ccccc2-c2ccccc2)CC1)c1ccc(F)cc1`, the inhibition constant (Ki) in experiment [1] is 13 nM; in experiment [2] it was 46 nM; in experiment [3], 315 nM; in experiment [4], 290 nM. For the same compound, the Ratio Ki in experiment [5] was determined as 22.
